These results are taken from ChEMBL document CHEMBL1938365, “Design and synthesis of novel small-molecule inhibitors of the hypoxia inducible factor pathway” (J Med Chem, 2011).

The source made the active and inactive calls. The calls are words filed in the database; no cut-off is given here. Where only a bound is given, the exact number is not on record here.

In assay [1] the target is T1, Hypoxia inducible factors; HIF-1-alpha, HIF-2-alpha (Homo sapiens, UniProt Q16665+Q99814). The experiment in a line: Inhibition of HIF1 in human LN229 cells after 1 hr preincubation under hypoxic condition measured after 24 hrs by luciferase reporter gene assay. Format: cell-based. In outline: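 LN229-HRELux human glioma cells stably carry a luciferase reporter driven by six VEGF-derived HIF response elements. Cells were seeded at 3 × 10^4 per well and held 24 h in normoxia, then pretreated 1 h with compound at 0, 1, 5, 10 or 25 μM (vehicle 1% DMSO). They were then moved to hypoxia (1% O2) for 24 h, lysed and read for luciferase. Reference inhibitor ran alongside; quadruplicate wells; IC50 from concentration curve.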
On the technique in general: In a reporter assay the amount or activity of a reporter protein is the signal.

Assay [2] has as its target Hypoxia-inducible factor 1-alpha (Homo sapiens) (UniProt Q16665). The experiment in a line: Inhibition of hypoxia-induced HIF1alpha accumulation in human LN229 cells at 20 uM after 1 hr preincubation measured after 24 hrs by Western blot analysis. Format: functional, cell-based. To be noted: LN-229. In outline: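 Western blot for HIF-1α in LN229 cells after 1 h pretreatment with inhibitor at 20 μM final (bortezomib control 100 nM), followed by 24 h in normoxia or hypoxia.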
(In general: Immunoblotting shows a protein as a band on a membrane.)

In assay [3] the target is T1, Hypoxia inducible factors; HIF-1-alpha, HIF-2-alpha. The experiment in a line: Inhibition of HIF1 in human LN229 cells at 10 uM after 1 hr preincubation under hypoxic condition measured after 24 hrs by luciferase reporter gene assay. Type of assay: cell-based. The method in brief:
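LN229 glioma cells stably transfected with VEGF promoter-luciferase (LN229-VEGF-Luc) were pretreated 1 h in normoxia with 10 μM (final) compound, then kept 24 h in normoxia or hypoxia. Luciferase was read as relative light units against vehicle control; triplicates, mean ± standard deviation.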

The next assay has as its system LN229. The experiment in a line: Ratio of KCN-1 IC50 to compound IC50 for HIF1 in human LN229 cells under hypoxic condition. Type of assay: cell-based.

Chain of Hypoxia-inducible factor 1-alpha (Homo sapiens) (Q16665 whole entry, looked up): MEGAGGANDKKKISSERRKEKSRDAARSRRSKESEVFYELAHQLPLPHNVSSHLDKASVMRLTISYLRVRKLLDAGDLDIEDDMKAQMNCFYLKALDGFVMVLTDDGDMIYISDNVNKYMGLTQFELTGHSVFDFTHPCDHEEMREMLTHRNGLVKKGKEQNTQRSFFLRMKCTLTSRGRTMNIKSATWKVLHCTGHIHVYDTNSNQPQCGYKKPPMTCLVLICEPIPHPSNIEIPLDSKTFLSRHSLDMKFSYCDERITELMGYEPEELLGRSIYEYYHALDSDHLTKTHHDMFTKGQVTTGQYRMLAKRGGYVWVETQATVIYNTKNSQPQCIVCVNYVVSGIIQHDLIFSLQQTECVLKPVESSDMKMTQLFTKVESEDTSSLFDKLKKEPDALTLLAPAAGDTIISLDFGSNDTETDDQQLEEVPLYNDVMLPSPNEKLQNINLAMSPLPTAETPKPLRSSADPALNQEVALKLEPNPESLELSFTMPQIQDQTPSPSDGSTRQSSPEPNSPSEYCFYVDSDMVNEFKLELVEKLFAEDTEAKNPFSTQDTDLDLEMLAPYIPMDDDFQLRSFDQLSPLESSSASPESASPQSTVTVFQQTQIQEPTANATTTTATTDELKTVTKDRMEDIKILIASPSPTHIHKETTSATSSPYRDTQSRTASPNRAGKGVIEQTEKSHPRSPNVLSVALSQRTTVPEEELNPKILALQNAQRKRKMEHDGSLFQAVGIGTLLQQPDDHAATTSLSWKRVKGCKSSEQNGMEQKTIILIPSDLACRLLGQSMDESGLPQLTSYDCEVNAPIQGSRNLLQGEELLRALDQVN

What is called IC50 is the concentration at which inhibition is half-maximal. The compound `COc1ccc(S(=O)(=O)N(Cc2cc3c(cn2)OC(C)(C)C=C3)C2CCCCC2)cc1OC` came in with an IC50 in assay [1] of 1.1 µM.

For `CCCCN(Cc1ccc2c(n1)C=CC(C)(C)O2)S(=O)(=O)c1ccc(OC)c(OC)c1`, the IC50 in assay [1] is 0.9 µM.

`COc1ccc(S(=O)(=O)N(Cc2cnc3c(c2)C=CC(C)(C)O3)C2CCCCC2)cc1OC` registered an IC50 in assay [1] of more than 25 µM.

`COc1ccc(S(=O)(=O)N(Cc2ccc3c(n2)C=CC(C)(C)O3)c2ccc(F)cc2)cc1OC` gave an IC50 in assay [1] of 5.7 µM.

In the case of `CC(C)C[C@H](NC(=O)[C@H](Cc1ccccc1)NC(=O)c1cnccn1)B(O)O`, the inhibition entry in assay [2] is “Active”.

As to `Cc1ccc(NCc2ccc3c(c2)C=CC(C)(C)O3)c(C)c1`, in assay [1], the concentration for half-maximal inhibition (IC50) was more than 25 µM.

With `CC1(C)C=Cc2nc(CN(c3ccccc3)S(=O)(=O)C3CCCCC3)ccc2O1`, the IC50 in assay [1] was 0.4 µM.

The compound `CC1(C)C=Cc2cc(CNc3ccccc3Br)ccc2O1` returned an IC50 in assay [1] of more than 25 µM.

The compound `COc1ccc(N(C)Cc2ccc3c(c2)C=CC(C)(C)O3)cc1OC` had an IC50 in assay [1] of 5 µM.

As to `COc1ccc(S(=O)(=O)N(Cc2ccc3c(c2)CC(C)(C)O3)C(C)C)cc1OC`, the IC50 in assay [1] was 1.5 µM.

Regarding `CC1(C)C=Cc2cc(CN(c3ccccc3)S(=O)(=O)c3ccc(Br)cc3OC(F)(F)F)ccc2O1`, the 50% inhibitory concentration (IC50) in assay [1] was more than 25 µM.

Take `CC1(C)C=Cc2nc(CN(c3ccccc3)S(=O)(=O)c3ccc(-c4ccccc4)cc3)ccc2O1`: in assay [1], the IC50 turned out to be 3.4 µM.

Consider `COc1ccc(S(=O)(=O)N(Cc2ccc3c(c2)CC(C)(C)O3)C2CCCC2)cc1OC`, for which the IC50 in assay [1] is 0.378 µM. Further, the inhibition result in assay [2] was “inactive”. The “HIF1 inhibition activity call (active/inactive)” value in assay [3] was “Active”.

Turning to `COc1ccc(S(=O)(=O)N(Cc2ccc3c(c2)C=CC(C)(C)O3)C(C)C)cc1OC`, the IC50 in assay [1] came out at 3.1 µM.

In the case of `CC1(C)C=Cc2cc(CNc3ccccn3)ccc2O1`, the concentration for half-maximal inhibition (IC50) in assay [1] is 8.5 µM.

As for `CC1(C)C=Cc2cc(CN(c3ccccc3)S(=O)(=O)c3ccc([N+](=O)[O-])cc3)ncc2O1`, the IC50 in assay [1] is 1.8 µM.

In the case of `COc1ccc(S(=O)(=O)N(CCC(C)C)Cc2ccc3c(c2)C=CC(C)(C)O3)cc1OC`, the IC50 in assay [1] was found to be 1.6 µM.

In turn, `COc1ccc(S(=O)(=O)N(Cc2ccc3c(c2)C=CC(C)(C)O3)C(C)(C)C)cc1OC` displayed an IC50 in assay [1] of 3.5 µM.

In the case of `COc1ccc(N(Cc2ccc3c(n2)C=CC(C)(C)O3)S(=O)(=O)c2ccc(OC)c(OC)c2)cc1OC`, the concentration for half-maximal inhibition (IC50) in assay [1] is more than 25 µM.

The compound `CC1(C)C=Cc2cc(CNc3ccc(C(=O)O)cc3)ccc2O1` gave an IC50 in assay [1] of more than 25 µM.

`COc1ccc(NCc2ccc3c(c2)C=CC(C)(C)O3)cc1OC` registered an IC50 in assay [1] of 3 µM.

`COc1ccc(S(=O)(=O)N(Cc2ccc3c(c2)C=CC(C)(C)O3)c2ccccc2)cc1` returned an IC50 in assay [1] of 0.6 µM.

In assay [1], `CCCCN(Cc1ccc2c(c1)C=CC(C)(C)O2)S(=O)(=O)c1ccc(OC)c(OC)c1` returned a half-inhibitory concentration (IC50) of 3.3 µM.

Regarding `CC1(C)C=Cc2cc(CNc3ccccc3F)ccc2O1`, the 50% inhibitory concentration (IC50) in assay [1] is more than 25 µM.

Compound `C#CCN(Cc1ccc2c(c1)C=CC(C)(C)O2)S(=O)(=O)c1ccc(OC)c(OC)c1` showed an IC50 in assay [1] of 1.3 µM.

Regarding `COc1ccc(S(=O)(=O)N(Cc2ccc3c(n2)C=CC(C)(C)O3)C2CCCC2)cc1OC`, the IC50 in assay [1] came to 0.6 µM.

`COc1ccc(S(=O)(=O)N(Cc2cnc3ccccc3c2)c2ccccc2)cc1OC` returned an IC50 in assay [1] of 3.5 µM.

For the compound `COc1ccc(S(=O)(=O)N(Cc2ccc3c(c2)CC(C)(C)O3)C2CCCCC2)cc1OC`, in assay [1], the IC50 stood at 8.2 µM.

As for `COc1ccc(S(=O)(=O)N(Cc2ccc3c(n2)C=CC(C)(C)O3)C2CCC2)cc1OC`, the half-inhibitory concentration (IC50) in assay [1] is 0.28 µM. Besides, the inhibition entry in assay [2] is “inactive”. In addition, the Ratio IC50 in the assay on LN229 was more than 2. In addition, the “HIF1 inhibition activity call (active/inactive)” value in assay [3] was “Active”.

In turn, `COc1ccc(S(=O)(=O)N(Cc2ccc3c(c2)CC(C)(C)O3)C2CCCCCC2)cc1OC` displayed an IC50 in assay [1] of 9.1 µM.

In assay [1], `Cc1ccc(N(C)Cc2ccc3c(c2)C=CC(C)(C)O3)c(C)c1` registered a half-maximal inhibitory concentration (IC50) of 2.6 µM.

`COc1ccc(S(=O)(=O)N(Cc2ccc3c(c2)C=CC(C)(C)O3)C2CC2)cc1OC` showed an IC50 in assay [1] of 1.5 µM.

With `COc1ccc(S(=O)(=O)N(Cc2ccc3c(c2)CC(C)(C)O3)c2ccccc2)cc1OC`, the IC50 in assay [1] came out at 0.306 µM. Moreover, in assay [2], the inhibition entry is “Active”. Further, in the assay with LN229, the Ratio IC50 was more than 2. Also, the “HIF1 inhibition activity call (active/inactive)” value in assay [3] is “Active”.

Turning to `CC1(C)C=Cc2nc(CN(c3ccccc3)S(=O)(=O)c3ccc4c(c3)OCCO4)ccc2O1`, the IC50 in assay [1] is 0.9 µM.

Consider `CCCS(=O)(=O)N(Cc1ccc2c(n1)C=CC(C)(C)O2)c1ccccc1`, for which the IC50 in assay [1] was 6.4 µM.

In assay [1], `CCCCN(Cc1ccc2c(c1)CC(C)(C)O2)S(=O)(=O)c1ccc(OC)c(OC)c1` came in with an IC50 of 0.478 µM. Also, the inhibition entry in assay [2] is “inactive”. For the same compound, the “HIF1 inhibition activity call (active/inactive)” value in assay [3] is “Active”.

For the compound `COc1c(C(C)n2cnc3ncccc32)ccc2c1C=CC(C)(C)O2` (stereo not drawn), in assay [2], the inhibition result is “inactive”. The “HIF1 inhibition activity call (active/inactive)” value in assay [3] was “Active”.

On to `COc1ccc(S(=O)(=O)N(Cc2ccc3c(n2)C=CC(C)(C)O3)c2ccccc2)cc1OC`, for which the IC50 in assay [1] was found to be 1.3 µM.

The compound `C=CCN(Cc1ccc2c(c1)C=CC(C)(C)O2)S(=O)(=O)c1ccc(OC)c(OC)c1` gave an IC50 in assay [1] of 3.4 µM.

Turning to `Cc1cc(C)cc(S(=O)(=O)N(Cc2ccc3c(c2)C=CC(C)(C)O3)c2ccccc2)c1`, the IC50 in assay [1] was 0.5 µM.

Compound `COc1ccc(S(=O)(=O)N(Cc2ccc3c(n2)C=CC(C)(C)O3)c2ccc3c(c2)CCCC3)cc1OC` had an IC50 in assay [1] of 6.2 µM.

`CC(C)CS(=O)(=O)N(Cc1ccc2c(n1)C=CC(C)(C)O2)c1ccccc1` returned an IC50 in assay [1] of 0.9 µM.

In the case of `CC1(C)C=Cc2cc(CN(c3ccccc3)S(=O)(=O)c3cc(Cl)ccc3Cl)ccc2O1`, the IC50 in assay [1] stood at 2.1 µM.

Consider `CC1(C)C=Cc2nc(CN(c3ccccc3)S(=O)(=O)c3ccc4c(c3)OCO4)ccc2O1`, for which the IC50 in assay [1] is 6.5 µM.

On to `COc1ccc(S(=O)(=O)N(Cc2ccc3c(c2)C=CC(C)(C)O3)c2ccccc2)cc1OC`, for which the inhibition result in assay [2] is “inactive”. In addition, the “HIF1 inhibition activity call (active/inactive)” value in assay [3] is “Active”.

Take `CC(C)S(=O)(=O)N(Cc1ccc2c(n1)C=CC(C)(C)O2)c1ccccc1`: in assay [1], the IC50 is 13.4 µM.

Compound `CCCCS(=O)(=O)N(Cc1ccc2c(n1)C=CC(C)(C)O2)c1ccccc1` displayed a half-maximal inhibitory concentration (IC50) in assay [1] of 5 µM.

For `COc1ccc(S(=O)(=O)N(Cc2ccc3c(n2)C=CC(C)(C)O3)C2CCCCC2)cc1OC`, the IC50 in assay [1] was 0.8 µM.

Take `COc1ccc(S(=O)(=O)N(Cc2cnc3c(c2)C=CC(C)(C)O3)c2ccccc2)cc1OC`: the IC50 in assay [1] turned out to be 2.5 µM.

The compound `CN(Cc1ccc2c(c1)C=CC(C)(C)O2)c1ccccn1` showed an IC50 in assay [1] of 8.4 µM.

In turn, `CC1(C)C=Cc2nc(CN(c3ccccc3)S(=O)(=O)c3cccc4cccnc34)ccc2O1` displayed an IC50 in assay [1] of 0.9 µM.

In turn, `COc1ccc(S(=O)(=O)N(Cc2ccc3c(c2)C=CC(C)(C)O3)C2CCCCC2)cc1OC` displayed an IC50 in assay [1] of 4 µM.

Consider `COc1ccc(S(=O)(=O)N(Cc2ccc3c(c2)C=CC(C)(C)O3)C2CCCC2)cc1OC`, for which, in assay [1], the IC50 came to 0.5 µM. For the same compound, the inhibition result in assay [2] is “Active”. Further, the “HIF1 inhibition activity call (active/inactive)” value in assay [3] is “Active”.

`COc1ccc(S(=O)(=O)N(Cc2ccc3c(n2)C=CC(C)(C)O3)C2CCCCCCC2)cc1OC`: the 50% inhibitory concentration (IC50) in assay [1] worked out at 0.7 µM.

In assay [1], `COc1ccc(S(=O)(=O)N(Cc2cc3c(cn2)OC(C)(C)C=C3)c2ccccc2)cc1` had an IC50 of 1.4 µM.

In turn, `CC(C)c1ccc(S(=O)(=O)N(Cc2cc3c(cn2)OC(C)(C)C=C3)C2CCCCC2)cc1` came in with an IC50 in assay [1] of 5.8 µM.

Turning to `CCC1(C)C=Cc2cc(CN(c3ccccc3)S(=O)(=O)c3ccc(OC)c(OC)c3)ccc2O1` (stereo not drawn), the half-maximal inhibitory concentration (IC50) in assay [1] amounted to 2.2 µM.

Consider `CC1(C)C=Cc2nc(CN(c3ccccc3)S(=O)(=O)C3CC3)ccc2O1`, for which the IC50 in assay [1] was more than 25 µM.

In assay [1], `COc1ccc(S(=O)(=O)N(Cc2ccc3c(n2)C=CC(C)(C)O3)C2CCCCCC2)cc1OC` showed an IC50 of 6.6 µM.
